# Experimental data as given in ChEMBL document CHEMBL1140034, “Conformationally constrained analogues of diacylglycerol. 30. An investigation of diacylglycerol-lactones containing heteroaryl groups reveals compounds with high selectivity for Ras guanyl nucleotide-releasing proteins” (J Med Chem, 2008).
# What was measured:
# [1] = biological target: T1, Ras guanyl-releasing protein 3 (Homo sapiens, UniProt Q8IV61); experiment: Displacement of [3H]PDBu from RasGRP3 expressed in cells; type: cell-based
# T1 sequence (Q8IV61 whole entry): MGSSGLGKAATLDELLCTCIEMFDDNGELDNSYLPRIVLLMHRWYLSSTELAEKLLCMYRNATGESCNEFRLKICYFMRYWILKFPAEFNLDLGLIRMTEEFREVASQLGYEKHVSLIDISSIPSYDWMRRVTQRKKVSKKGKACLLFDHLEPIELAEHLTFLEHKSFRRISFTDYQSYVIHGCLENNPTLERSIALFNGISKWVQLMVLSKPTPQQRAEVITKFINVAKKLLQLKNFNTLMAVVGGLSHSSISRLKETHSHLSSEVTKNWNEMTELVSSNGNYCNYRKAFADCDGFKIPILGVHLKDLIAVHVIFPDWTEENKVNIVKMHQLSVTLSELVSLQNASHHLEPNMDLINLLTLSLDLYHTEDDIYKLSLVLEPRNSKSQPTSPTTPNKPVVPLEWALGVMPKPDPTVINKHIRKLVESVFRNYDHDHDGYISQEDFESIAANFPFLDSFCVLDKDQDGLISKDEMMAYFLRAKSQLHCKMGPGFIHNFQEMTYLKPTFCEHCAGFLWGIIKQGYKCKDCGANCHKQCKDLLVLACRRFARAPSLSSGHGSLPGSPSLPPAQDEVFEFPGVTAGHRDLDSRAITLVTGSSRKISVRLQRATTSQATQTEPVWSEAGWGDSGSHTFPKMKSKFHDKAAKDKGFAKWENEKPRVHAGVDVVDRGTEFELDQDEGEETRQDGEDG
# Method in brief: (§1)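 Competition binding: displacement of bound [20-3H]phorbol 12,13-dibutyrate from recombinant PKC alpha or RasGRP3 measured in the presence of phosphatidylserine. IC50 obtained by fitting data points to the theoretical competition curve; Ki calculated from the corresponding IC50.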
# [2] = Lipophilicity, SlogP of the compound; type: physicochemical; conditions: octanol/water
# [3] = biological target: Protein kinase C alpha type (Homo sapiens, UniProt P17252); experiment: Displacement of [3H]PDBu from human recombinant PKCalpha expressed in Escherichia coli […] (DE3); method in brief: as §1
# [4] = Ratio of Ki for human recombinant PKCalpha to RasGRP3
# Method in brief: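 Ki values for PKC alpha and RasGRP3 each come from [20-3H]PDBu displacement from the recombinant protein in the presence of phosphatidylserine, with IC50 fitted to the theoretical competition curve and converted to Ki. The ratio is Ki(PKC alpha)/Ki(RasGRP3).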
SMILES,Ki [1] [nM],logP [2],Ki [3] [nM],Ratio Ki [4]
CC(C)CC(CC(=O)OCC1(CO)C/C(=C\c2ccccn2)C(=O)O1)CC(C)C (centres undefined),0.2,3.78,4.6,
CN(C)c1ccc(C(=O)OCC2(CO)C/C(=C\c3cccnc3)C(=O)O2)cc1 (centres undefined),59,2.07,790,13
COc1ccc(C(=O)OCC2(CO)C/C(=C/c3cccnc3)C(=O)O2)cc1 (centres undefined),5500,2.01,21200,4
COc1ccc(C(=O)OCC2(CO)C/C(=C\c3ccncc3)C(=O)O2)cc1 (centres undefined),54.2,2.01,1450,27
CCCC(CCC)C(=O)OCC1(CO)C/C(=C/c2ccncc2)C(=O)O1 (centres undefined),44,2.9,870,20
CN(C)c1ccc(C(=O)OCC2(CO)C/C(=C/c3ccc4ccccc4n3)C(=O)O2)cc1 (centres undefined),2040,3.22,15800,8
COc1ccc(C(=O)OCC2(CO)C/C(=C/c3ccc4ccccc4n3)C(=O)O2)cc1 (centres undefined),1390,3.16,2940,2
CN(C)c1ccc(C(=O)OCC2(CO)C/C(=C\c3ccc4ccccc4n3)C(=O)O2)cc1 (centres undefined),11,3.22,150,14
CN(C)c1ccc(C(=O)OCC2(CO)C/C(=C\c3ccc([N+](=O)[O-])cc3)C(=O)O2)cc1 (centres undefined),,,343,90
CCCC(CCC)C(=O)OCC1(CO)C/C(=C\c2cn(C)c3ccccc23)C(=O)O1 (centres undefined),0.18,4.36,29.7,165
CN(C)c1ccc(C(=O)OCC2(CO)C/C(=C\c3ccccn3)C(=O)O2)cc1 (centres undefined),23.8,2.07,1020,43
CCCC(CCC)C(=O)OCC1(CO)C/C(=C/c2cccnc2)C(=O)O1 (centres undefined),670,2.9,3270,5
CCCC(CCC)C(=O)OCC1(CO)C/C(=C/c2cnc3ccccc3c2)C(=O)O1 (centres undefined),32.2,4.06,177,5
CCCC(CCC)C(=O)OCC1(CO)C/C(=C\c2ccc3ccccc3n2)C(=O)O1 (centres undefined),1.7,4.06,51.9,31
COc1ccc(C(=O)OCC2(CO)C/C(=C\c3cn(C)c4ccccc34)C(=O)O2)cc1 (centres undefined),3.3,3.46,212,64
CCCC(CCC)C(=O)OCC1(CO)C/C(=C/c2ccccn2)C(=O)O1 (centres undefined),83,2.9,1370,16
COc1ccc(C(=O)OCC2(CO)C/C(=C\c3cccnc3)C(=O)O2)cc1 (centres undefined),81,2.01,810,10
COc1ccc(C(=O)OCC2(CO)C/C(=C\c3cnc4ccccc4c3)C(=O)O2)cc1 (centres undefined),17.4,3.16,144,8

SMILES,Ki [1] [nM],logP [2],Ki [3] [nM],Ratio Ki [4]
CCCC(CCC)C(=O)OCC1(CO)C/C(=C\c2cnc3ccccc3c2)C(=O)O1 (centres undefined),0.52,4.06,13.8,27
CN(C)c1ccc(C(=O)OCC2(CO)C/C(=C/c3ccncc3)C(=O)O2)cc1 (centres undefined),2360,2.07,33200,14
CN(C)c1ccc(C(=O)OCC2(CO)C/C(=C\c3cnc4ccccc4c3)C(=O)O2)cc1 (centres undefined),137,3.22,755,6
CN(C)c1ccc(C(=O)OCC2(CO)C/C(=C\c3ccncc3)C(=O)O2)cc1 (centres undefined),54,2.07,1110,19
CCCC(CCC)C(=O)OCC1(CO)C/C(=C\c2ccncc2)C(=O)O1 (centres undefined),13.8,2.9,627,45
CC(C)CC(CC(=O)OCC1(CO)C/C(=C\c2cn(C)c3ccccc23)C(=O)O1)CC(C)C (centres undefined),0.7,5.24,14.8,
COc1ccc(C(=O)OCC2(CO)C/C(=C/c3ccncc3)C(=O)O2)cc1 (centres undefined),3660,2.01,25400,7
COc1ccc(C(=O)OCC2(CO)C/C(=C\c3ccc([N+](=O)[O-])cc3)C(=O)O2)cc1 (centres undefined),6.7,,136,20
COc1ccc(C(=O)OCC2(CO)C/C(=C\c3ccc4ccccc4n3)C(=O)O2)cc1 (centres undefined),8.2,3.16,132,16
CN(C)c1ccc(C(=O)OCC2(CO)C/C(=C/c3cccnc3)C(=O)O2)cc1 (centres undefined),1970,2.07,34100,20
CCCC(CCC)C(=O)OCC1(CO)C/C(=C\c2ccccn2)C(=O)O1 (centres undefined),0.72,2.9,86.3,119
CCCC(CCC)C(=O)OCC1(CO)C/C(=C\c2cccnc2)C(=O)O1 (centres undefined),1.6,2.9,76,47
COc1ccc(C(=O)OCC2(CO)C/C(=C\c3ccccn3)C(=O)O2)cc1 (centres undefined),35.8,2.01,1130,32
CCCC(CCC)C(=O)OCC1(CO)C/C(=C/c2ccc3ccccc3n2)C(=O)O1 (centres undefined),4.6,4.06,78.8,17
CN(C)c1ccc(C(=O)OCC2(CO)C/C(=C\c3cn(C)c4ccccc34)C(=O)O2)cc1 (centres undefined),3.7,3.22,174,47
COc1ccc(C(=O)OCC2(CO)C/C(=C/c3cnc4ccccc4c3)C(=O)O2)cc1 (centres undefined),907,3.16,5100,6
CN(C)c1ccc(C(=O)OCC2(CO)C/C(=C/c3cnc4ccccc4c3)C(=O)O2)cc1 (centres undefined),1410,3.22,4880,3
COc1ccc(C(=O)OCC2(CO)C/C(=C/c3ccccn3)C(=O)O2)cc1 (centres undefined),2470,2.01,27100,11
